Measurements as given in ChEMBL document CHEMBL1143785, “N/C-4 substituted azetidin-2-ones: synthesis and preliminary evaluation as new class of antimicrobial agents” (2007).
≈ marks a conversion by molar mass, not a printed value. Calls of active or inactive are those of the source. The calls are words filed in the database; no cut-off is given here.

How the values were obtained:
Type in all cases: functional
Staphylococcus aureus = assay: Antimicrobial activity against Staphylococcus aureus at 400 ug/ml after 48 hrs by disc-diffusion assay; conditions: for zone of inhibition at 400 µg/mL: read-out: IZ
How it was run: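 Bacteria were grown 2.5 h in nutrient broth and spread evenly over dried agar plates. Sterile 6 mm paper discs were impregnated with 400 µg/mL compound and placed on the inoculated surface. A DMF solvent-only disc served as negative control and chloramphenicol as reference. Plates were incubated at 37 °C and inhibition zone diameter (mm) was read at 48 h.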

Salmonella typhi = assay: Antimicrobial activity against Salmonella typhi at 400 ug/ml after 48 hrs by disc-diffusion assay; conditions: for inhibition zone (IZ): Salmonella enterica subsp. enterica serovar Typhi; for zone of inhibition at 400 µg/mL: Salmonella enterica, read-out: IZ
How it was run: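 Disc diffusion. A few colonies were grown in nutrient broth for 2.5 h, then spread evenly on dried agar plates. Sterile 6 mm paper discs impregnated with compound were placed on the surface. Plates were incubated at 37 °C and the inhibition zone diameter in mm was read at 48 h. A DMF-only disc served as the negative control and chloramphenicol as the standard.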

Bacillus anthracis = assay: Antimicrobial activity against Bacillus anthracis at 400 ug/ml after 48 hrs by disc-diffusion assay; conditions: for zone of inhibition at 400 µg/mL: read-out: IZ
Aspergillus fumigatus = assay: Antimicrobial activity against Aspergillus fumigatus after 72 hrs by broth dilution assay
How it was run: (§1)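 Tube broth dilution in Sabouraud's Dextrose medium. Compound was dissolved in DMF and tested over 15.62 to 8000 µg/mL. Tubes were inoculated with fungal culture suspension and incubated at 25 °C for 72 h alongside a control. MIC was taken as the lowest concentration giving no turbidity.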

Aspergillus niger = assay: Antimicrobial activity against Aspergillus niger after 72 hrs by broth dilution assay; how it was run: as §1
Candida albicans = assay: Antimicrobial activity against Candida albicans after 72 hrs by broth dilution assay; how it was run: as §1

O=C1[C@@H](Cl)[C@@H](c2cc(/N=N/c3ccc([N+](=O)[O-])cc3)ccc2O)N1c1ccc(Br)cc1
inhibition zone (IZ) (Staphylococcus aureus): inactive | inhibition zone (IZ) (Salmonella typhi): inactive | zone of inhibition at 400 µg/mL (Bacillus anthracis): 8 mm | MIC (Aspergillus fumigatus): inactive | MIC (Aspergillus niger): 4000 µg/mL (≈ 7.97 mM) | MIC (Candida albicans): 4000 µg/mL (≈ 7.97 mM)

O=C1[C@@H](Cl)[C@@H](c2cc(/N=N/c3cccc([N+](=O)[O-])c3)ccc2O)N1c1ccc(F)cc1
zone of inhibition at 400 µg/mL (Staphylococcus aureus): 29 mm | zone of inhibition at 400 µg/mL (Salmonella typhi): 21 mm | zone of inhibition at 400 µg/mL (Bacillus anthracis): 28 mm | MIC (Aspergillus niger): 500 µg/mL (≈ 1.13 mM) | MIC (Candida albicans): 62.5 µg/mL (≈ 0.142 mM)

COc1cc([C@@H]2[C@H](Cl)C(=O)N2NC(=O)CC(=O)Nc2ccccc2[N+](=O)[O-])ccc1OC(C)=O
zone of inhibition at 400 µg/mL (Staphylococcus aureus): 11 mm | inhibition zone (IZ) (Salmonella typhi): inactive | zone of inhibition at 400 µg/mL (Bacillus anthracis): 17 mm | MIC (Aspergillus niger): 4000 µg/mL (≈ 8.15 mM) | MIC (Candida albicans): 2000 µg/mL (≈ 4.07 mM)

O=C1[C@@H](Cl)[C@@H](c2cc(/N=N/c3cccc([N+](=O)[O-])c3)ccc2O)N1c1ccc(Br)cc1
zone of inhibition at 400 µg/mL (Staphylococcus aureus): 11 mm | zone of inhibition at 400 µg/mL (Salmonella typhi): 8 mm | zone of inhibition at 400 µg/mL (Bacillus anthracis): 17 mm | MIC (Aspergillus niger): 4000 µg/mL (≈ 7.97 mM) | MIC (Candida albicans): inactive

O=C(N[C@H](CO)[C@H](O)c1ccc([N+](=O)[O-])cc1)C(Cl)Cl [CHLORAMPHENICOL]
zone of inhibition at 400 µg/mL (Staphylococcus aureus): 32 mm | zone of inhibition at 400 µg/mL (Salmonella typhi): 36 mm | zone of inhibition at 400 µg/mL (Bacillus anthracis): 34 mm | MIC (Aspergillus fumigatus): inactive | MIC (Aspergillus niger): inactive | MIC (Candida albicans): inactive

COc1cc([C@@H]2[C@H](Cl)C(=O)N2NC(=O)CC(=O)Nc2ccc(Cl)cc2)ccc1OC(C)=O
zone of inhibition at 400 µg/mL (Staphylococcus aureus): 30 mm | zone of inhibition at 400 µg/mL (Salmonella typhi): 29 mm | zone of inhibition at 400 µg/mL (Bacillus anthracis): 34 mm | MIC (Aspergillus niger): 1000 µg/mL (≈ 2.08 mM) | MIC (Candida albicans): 31.2 µg/mL (≈ 0.0651 mM)

COc1cc([C@@H]2[C@H](Cl)C(=O)N2NC(=O)CC(=O)Nc2cccc([N+](=O)[O-])c2)ccc1OC(C)=O
zone of inhibition at 400 µg/mL (Staphylococcus aureus): 27 mm | zone of inhibition at 400 µg/mL (Salmonella typhi): 31 mm | zone of inhibition at 400 µg/mL (Bacillus anthracis): 33 mm | MIC (Aspergillus niger): 2000 µg/mL (≈ 4.07 mM) | MIC (Candida albicans): 62.5 µg/mL (≈ 0.127 mM)

OC(Cn1cncn1)(Cn1cncn1)c1ccc(F)cc1F [FLUCONAZOLE]
inhibition zone (IZ) (Staphylococcus aureus): inactive | inhibition zone (IZ) (Salmonella typhi): inactive | inhibition zone (IZ) (Bacillus anthracis): inactive | MIC (Aspergillus niger): 2000 µg/mL (≈ 6.53 mM) | MIC (Candida albicans): 250 µg/mL (≈ 0.816 mM)

COc1cc([C@@H]2[C@H](Cl)C(=O)N2NC(=O)CC(=O)Nc2cccc(Cl)c2)ccc1OC(C)=O
zone of inhibition at 400 µg/mL (Staphylococcus aureus): 26 mm | zone of inhibition at 400 µg/mL (Salmonella typhi): 17 mm | zone of inhibition at 400 µg/mL (Bacillus anthracis): 22 mm | MIC (Aspergillus niger): 2000 µg/mL (≈ 4.16 mM) | MIC (Candida albicans): 125 µg/mL (≈ 0.26 mM)

COc1cc([C@@H]2[C@H](Cl)C(=O)N2NC(=O)CC(=O)Nc2ccc([N+](=O)[O-])cc2)ccc1OC(C)=O
inhibition zone (IZ) (Staphylococcus aureus): inactive | inhibition zone (IZ) (Salmonella typhi): inactive | zone of inhibition at 400 µg/mL (Bacillus anthracis): 12 mm | MIC (Aspergillus niger): 4000 µg/mL (≈ 8.15 mM) | MIC (Candida albicans): 1000 µg/mL (≈ 2.04 mM)

O=C1[C@@H](Cl)[C@@H](c2cc(/N=N/c3ccc([N+](=O)[O-])cc3)ccc2O)N1c1ccc(Cl)cc1
zone of inhibition at 400 µg/mL (Staphylococcus aureus): 17 mm | zone of inhibition at 400 µg/mL (Salmonella typhi): 10 mm | zone of inhibition at 400 µg/mL (Bacillus anthracis): 21 mm | MIC (Aspergillus fumigatus): inactive | MIC (Aspergillus niger): 2000 µg/mL (≈ 4.37 mM) | MIC (Candida albicans): 250 µg/mL (≈ 0.547 mM)

O=C1[C@@H](Cl)[C@@H](c2cc(/N=N/c3ccc([N+](=O)[O-])cc3)ccc2O)N1c1ccccc1
zone of inhibition at 400 µg/mL (Staphylococcus aureus): 8 mm | inhibition zone (IZ) (Salmonella typhi): inactive | zone of inhibition at 400 µg/mL (Bacillus anthracis): 10 mm | MIC (Aspergillus fumigatus): inactive | MIC (Aspergillus niger): 4000 µg/mL (≈ 9.46 mM) | MIC (Candida albicans): 2000 µg/mL (≈ 4.73 mM)

COc1cc([C@@H]2[C@H](Cl)C(=O)N2NC(=O)CC(=O)Nc2ccccc2Cl)ccc1OC(C)=O
zone of inhibition at 400 µg/mL (Staphylococcus aureus): 12 mm | inhibition zone (IZ) (Salmonella typhi): inactive | zone of inhibition at 400 µg/mL (Bacillus anthracis): 21 mm | MIC (Aspergillus niger): 1000 µg/mL (≈ 2.08 mM) | MIC (Candida albicans): 500 µg/mL (≈ 1.04 mM)

O=C1[C@@H](Cl)[C@@H](c2cc(/N=N/c3cccc([N+](=O)[O-])c3)ccc2O)N1c1ccccc1
zone of inhibition at 400 µg/mL (Staphylococcus aureus): 24 mm | zone of inhibition at 400 µg/mL (Salmonella typhi): 18 mm | zone of inhibition at 400 µg/mL (Bacillus anthracis): 31 mm | MIC (Aspergillus niger): 4000 µg/mL (≈ 9.46 mM) | MIC (Candida albicans): 1000 µg/mL (≈ 2.37 mM)

O=C1[C@@H](Cl)[C@@H](c2cc(/N=N/c3cccc([N+](=O)[O-])c3)ccc2O)N1c1ccc(Cl)cc1
zone of inhibition at 400 µg/mL (Staphylococcus aureus): 30 mm | zone of inhibition at 400 µg/mL (Salmonella typhi): 27 mm | zone of inhibition at 400 µg/mL (Bacillus anthracis): 32 mm | MIC (Aspergillus niger): 1000 µg/mL (≈ 2.19 mM) | MIC (Candida albicans): 125 µg/mL (≈ 0.273 mM)

O=C1[C@@H](Cl)[C@@H](c2cc(/N=N/c3ccc([N+](=O)[O-])cc3)ccc2O)N1c1ccc(F)cc1
inhibition zone (IZ) (Staphylococcus aureus): inactive | inhibition zone (IZ) (Salmonella typhi): inactive | zone of inhibition at 400 µg/mL (Bacillus anthracis): 12 mm | MIC (Aspergillus niger): 4000 µg/mL (≈ 9.07 mM) | MIC (Candida albicans): 2000 µg/mL (≈ 4.54 mM)

COc1cc([C@@H]2[C@H](Cl)C(=O)N2NC(=O)CC(=O)Nc2ccccc2)ccc1OC(C)=O
zone of inhibition at 400 µg/mL (Staphylococcus aureus): 10 mm | inhibition zone (IZ) (Salmonella typhi): inactive | inhibition zone (IZ) (Bacillus anthracis): inactive | MIC (Aspergillus niger): 4000 µg/mL (≈ 8.97 mM) | MIC (Candida albicans): 1000 µg/mL (≈ 2.24 mM)
